The results in this text go back to PMC3198121 (Journal of Medicinal Chemistry, 2011).

The structures appear in SMILES notation.

Format in all cases: cell-based
Test [1] addresses T1, GPR35 (Homo sapiens, UniProt Q9HC97). Kind of test: Receptor internalization assay in HT29. The note with it: HT-29; 1 μM 16a, 10 μM 15a; 1 h at 37 °C. In outline: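 HT29 cells seeded at 10000/well on chamber slides, 24 h at 37 °C, then exposed to compound or matching DMSO for 1 h at 37 °C. Cells were fixed in 4% formaldehyde for 15 min and blocked/permeabilized for 2 h (goat serum, BSA, Triton X-100). Staining used anti-GPR35 T-14 (intracellular epitope, 1:500, 24 h), then Alexa Fluor 594 anti-goat (1:500, 1 h RT), with DAPI nuclei. Read by confocal imaging.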

Test [2] has as its target T1, GPR35. Kind of test: DMR agonist assay after shRNA knockdown of GPR35 in HT29. The settings on record: all compounds at 10 μM; n = 4; mock transfection as control. An outline of the steps: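 HT29 cells seeded at 5000/well on biosensor plates, 24 h at 37 °C, then transiently transfected (Effectene, 0.05 μg plasmid DNA) with GPR35 shRNA in GFP-expressing pGFP-V-RS vector or control plasmid. Medium was renewed next day. About 48 h post-transfection, cells were washed into HBSS (20 mM Hepes, pH 7.1) and equilibrated 1 h at 26 °C. Label-free DMR was recorded kinetically after a 2 min baseline and compound addition.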

In test [3] the target is T1, GPR35. Kind of test: DMR agonist assay in HT-29 cells. The note with it: for agonist type in DMR assay: compared to zaprinast; for fold decrease in potency relative to 16a: compared with compound 16a.
In test [4] the target is T1, GPR35. The test is described as follows: Tango β-arrestin translocation gene reporter assay in Tango GPR35-bla U2OS cells. The settings on record: for agonist type in Tango β-arrestin translocation assay: compared to zaprinast; for Tango assays % zaprinast: efficacy relative to zaprinast, Tango GPR35-bla U2OS cells. Background: In a reporter assay the amount or activity of a reporter protein is the signal.

In test [5] the target is T1, GPR35. The note with it: HT29; for blockage of the compound-induced DMR by compound 17: compound 17 at 64 μM.
Test [6] deals with T1, GPR35. The note with it: zaprinast 1 μM in DMSO treated cells; n = 90.

T1 sequence (Q9HC97 whole entry): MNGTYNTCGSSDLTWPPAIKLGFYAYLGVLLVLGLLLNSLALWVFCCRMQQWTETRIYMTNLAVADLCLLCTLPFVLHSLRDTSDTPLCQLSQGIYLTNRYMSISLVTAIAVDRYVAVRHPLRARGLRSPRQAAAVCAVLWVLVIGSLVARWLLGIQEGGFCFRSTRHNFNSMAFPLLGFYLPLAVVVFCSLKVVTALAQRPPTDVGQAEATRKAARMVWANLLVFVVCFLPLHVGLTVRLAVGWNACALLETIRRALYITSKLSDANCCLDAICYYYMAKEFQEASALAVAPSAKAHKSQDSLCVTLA

`Cc1c(C(=O)O)sc2c(Br)csc12` [Compound 16a, 6-Bromo-3-methylthieno[3,2-b]thiophene-2-carboxylic Acid]: in test [1], the “internalization of endogenous GPR35” value is “significant internalization”. For the same compound, the “effect of shRNA knockdown of GPR35 on the compound-induced DMR” value (“effect of shRNA knockdown of GPR35” for short) in test [2] is “significantly attenuated”. In addition, the “agonist type in DMR assay” value in test [3] was “full agonist”. Besides, in test [4], the “response in Tango assay” value was “dose-dependent and saturable responses”; the “agonist type in Tango β-arrestin translocation assay” value is “full agonist”.

For `CCOC(=O)c1sc2c(Br)csc2c1C` [Compound 15a, Ethyl 6-Bromo-3-methylthieno[3,2-b]thiophene-2-carboxylate], the “internalization of endogenous GPR35” value in test [1] was “unable to trigger receptor internalization”.

Turning to `CC1=C(C#N)C(=C(C#N)C#N)OC1(C)c1ccc(F)cc1F` (centres unmarked) [Compound 8, 2-(3-cyano-5-(2,4-difluorophenyl)-4,5-dimethylfuran-2(5H)-ylidene)malononitrile], in test [5], the “blockage of the compound-induced DMR by compound 17” value is recorded as “only partially suppressed”.

With `CCCCCCCCCCCc1c(C(=O)O)sc2c(Br)csc12` [Compound 16c, 6-Bromo-3-undecylthieno[3,2-b]thiophene-2-carboxylic Acid], in test [4], the “response in Tango assay” value was “dose-dependent and saturable responses”; the “agonist type in Tango β-arrestin translocation assay” value is listed as “partial agonists”.

As for `CCCOc1ccccc1-c1nc2[nH]nnc2c(=O)[nH]1` [zaprinast, reference compound], the “zaprinast DMR amplitude in the desensitization step (positive control)” value in test [6] amounted to 238 ± 25 pm. In addition, the “effect of shRNA knockdown of GPR35” value in test [2] was “significantly attenuated”. The “DMR assays % zaprinast” value in test [3] (efficacy relative to zaprinast, HT-29, DMR amplitude at 8 min post stimulation) amounted to 100 ± 5%. Moreover, the “DMR amplitude, maximal response” value in test [3] (zaprinast 1 μM (saturating dose), about 8 min poststimulation, n = 32) worked out at 246 ± 11 pm. For the same compound, the “Tango assays % zaprinast” value in test [4] was 100 ± 7%.

Regarding `COC(=O)c1cnn(-c2ccc(F)cc2F)c1/C=N/NC(=S)NC(C)(C)C` [Compound 17, methyl-5-[(tert-butylcarbamothioylhydrazinylidene)methyl]-1-(2,4-difluorophenyl)-pyrazole-4-carboxylate, reference compound], in test [5] (compound 17 at 64 μM (highest dose)), the “blockage of the zaprinast DMR by compound 17” value is given as “almost completely blocked”. In addition, in test [3], the “DMR agonist activity in HT-29” value is given as “did not lead to any detectable DMR”.

As for `O=C(O)c1cc2sccc2s1` [Compound 10, Thieno[3,2-b]thiophene-2-carboxylic Acid], the “fold decrease in potency relative to 16a” value in test [3] (DMR EC50) is on record as “over 600 fold”. Also, in test [4], the “response in Tango assay” value was “detectable responses” and the “agonist type in Tango β-arrestin translocation assay” value is given as “partial agonists”.

Turning to `CC1=C(C#N)C(=C(C#N)C#N)OC1(C)c1ccc(Cl)c(Cl)c1Cl` (centres unmarked) [Compound 5, 2-(3-cyano-4,5-dimethyl-5-(2,3,4-trichlorophenyl)furan-2(5H)-ylidene)malononitrile], the “blockage of the compound-induced DMR by compound 17” value in test [5] was “only partially suppressed”. Further, in test [3] (DMR EC50, compared with compound 1), the “fold decrease in potency to trigger DMR signal relative to 1” value was 350 fold.

For `CC1=C(C#N)C(=C(C#N)C#N)OC12CCCCC2` [Compound 7, 2-(3-cyano-4-methyl-1-oxaspiro[4.5]dec-3-en-2-ylidene)malononitrile], the “blockage of the compound-induced DMR by compound 17” value in test [5] was “only partially suppressed”. In test [4], the “response in Tango assay” value is on record as “detectable responses”, the “agonist type in Tango β-arrestin translocation assay” value was “partial agonists” and the “Tango assays % zaprinast” value is on record as “weak”.

Turning to `CC1=C(C#N)C(=C(C#N)C#N)OC1(C)C` [Compound 9, 2-(3-Cyano-4,5,5-trimethylfuran-2(5H)-ylidene)malononitrile], the “effect of shRNA knockdown of GPR35” value in test [2] is given as “significantly attenuated”. Also, in test [4], the “response in Tango assay” value is given as “detectable responses”, the “agonist type in Tango β-arrestin translocation assay” value is on record as “partial agonists” and the “Tango assays % zaprinast” value was “weak”.

On to `Cc1csc2c1sc1cc(C(=O)O)sc12` [Compound 13, 5-Methyldithieno[3,2-b:2′,3′-d]thiophene-2-carboxylic Acid], for which the “blockage of the compound-induced DMR by compound 17” value in test [5] is on record as “only partially suppressed”. Besides, the “effect of shRNA knockdown of GPR35” value in test [2] is reported as “significantly attenuated”. Besides, in test [4], the “response in Tango assay” value is “detectable responses” and the “agonist type in Tango β-arrestin translocation assay” value is reported as “partial agonists”.

Regarding `CCCCCCc1csc2cc(C(=O)O)sc12` [Compound 12, 6-Hexylthieno[3,2-b]thiophene-2-carboxylic Acid], in test [4], the “response in Tango assay” value was “detectable responses” and the “agonist type in Tango β-arrestin translocation assay” value was “partial agonists”.

Regarding `CCCCCCCCc1c(C(=O)O)sc2c(Br)csc12` [Compound 16b, 6-Bromo-3-octylthieno[3,2-b]thiophene-2-carboxylic Acid], in test [4], the “response in Tango assay” value is “detectable responses” and the “agonist type in Tango β-arrestin translocation assay” value was “partial agonists”.

In the case of `CC1=C(C#N)C(=C(C#N)C#N)OC1(C)c1ccc(Cl)c(Cl)c1` (centres unmarked) [Compound 1, 2-(3-cyano-5-(3,4-dichlorophenyl)-4,5-dimethylfuran-2(5H)-ylidene)malononitrile], the “effect of shRNA knockdown of GPR35” value in test [2] was “significantly attenuated”. In addition, the “agonist type in DMR assay” value in test [3] is “full agonist”. Moreover, in test [4], the “response in Tango assay” value is “dose-dependent and saturable responses”; the “agonist type in Tango β-arrestin translocation assay” value is “partial agonist”.

On to `CC1=C(C#N)C(=C(C#N)C#N)OC1(c1ccccc1)C(F)(F)F` (centres unmarked) [Compound 3, 2-(3-cyano-4-methyl-5-phenyl-5-(trifluoromethyl)furan-2(5H)-ylidene)malononitrile], for which, in test [4], the “response in Tango assay” value was “dose-dependent and saturable responses”; the “agonist type in Tango β-arrestin translocation assay” value is “partial agonists”.

For `CCCCCCc1c(C(=O)O)sc2ccsc12` [Compound 11, 3-Hexylthieno[3,2-b]thiophene-2-carboxylic Acid], the “blockage of the compound-induced DMR by compound 17” value in test [5] was “only partially suppressed”. For the same compound, in test [3] (DMR EC50), the “fold decrease in potency relative to 16a” value is given as “about 54 fold”. Further, in test [4], the “response in Tango assay” value was “detectable responses” and the “agonist type in Tango β-arrestin translocation assay” value is listed as “partial agonists”.
